Source: ChEMBL document CHEMBL1151821, “Macrocyclic peptidomimetic beta-secretase (BACE-1) inhibitors with activity in vivo” (Bioorg Med Chem Lett, 2009)

What was measured:
in vivo [1] = details: C57BL/6, mouse, brain/plasma, iv, 30 umol/kg
Brain [2] = assay: Drug level in APP51/16 transgenic mouse brain expressing human APP at 30 umol/kg, iv administered twice at 2 hrs interval measured after 3 hrs of last dose; details: in vivo
[3] = Drug level in C57BL/6 mouse brain at 30 umol/kg, iv after 5 hrs; format: ADME, organism-based; details: read-out: Drug uptake
In short: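 C57BL/6 mice, single i.v. dose of 30 µmol/kg. Compound levels in brain and plasma followed over 5 h; brain:plasma ratio from 5 min to 5 h.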

in vivo [4] = details: C57BL/6, mouse, brain/plasma, iv, 30 umol/kg; remark: listed apart in the source
Brain [5] = assay: Drug level in APP51/16 transgenic mouse brain expressing human APP at 30 umol/kg, iv after 5 hrs; format: ADME, organism-based; details: in vivo
In short: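 Single i.v. dose of 30 µmol/kg in APP51/16 transgenic mice (human APP, brain-specific promoter), sacrificed 5 h after dosing. Compound level measured in brain.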

Brain [6] = assay: Drug level in APP51/16 transgenic mouse brain expressing human APP at 100 umol/kg, po administered twice at 3 hrs interval measured after 7 hrs of last dose; details: in vivo

`CC(C)c1cccc(CNC[C@@H](O)[C@@H]2C[C@H](C)CCCCCCCCC(=O)N(C)[C@@H](C)C(=O)N2)c1` gave a Kp at 5 h (in vivo [1]) of 4, a Drug uptake (Brain [2]) of 4.3 µmol/kg and a concentration at 5 h [3] of over 1000 nM. The Kp at 5 min (in vivo [4]) was 1.5 and the Drug uptake (Brain [5]) was 1.3 µmol/kg.
`CC(C)c1ccc2c(c1)[C@@H](NC[C@@H](O)[C@@H]1C[C@H](C)CCCCCCCCC(=O)N(C)[C@@H](C)C(=O)N1)CC(C)(C)O2` showed a Drug uptake (Brain [6]) of 1.5 µmol/kg.
